# Assay results reported in ChEMBL document CHEMBL2010761, “NO-SSRIs: Nitric Oxide Chimera Drugs Incorporating a Selective Serotonin Reuptake Inhibitor” (ACS Med Chem Lett, 2011).
# Active and inactive are the calls of the source. The rule behind the calls is not given here.
# Tests used:
# Mus musculus [1] = test: Antiamnesic activity in scopolamine-induced C57BL/6 mouse assessed as aversive memory measuring increase in latency to enter dark area at 1.54 mg/kg, ip administered 20 mins prior training measured after 48 hrs by step-through passive avoidance task analysis relative to control; format: functional, organism-based; parameters: dose 1.54 mg/kg
# In short: (§1)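 Mice trained 2 h after habituation. Scopolamine 1 mg/kg in saline given ip 30 min before training, test drug in 25% DMSO given ip 20 min before training. Footshock 0.6 mA for 2 s on entering the dark compartment, with the door closing. Latency to enter the dark chamber recorded 48 h after training, drug-free. N = 9–11. Means and SEMs; ANOVA with Tukey post hoc test.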
# [2] = target: Sodium-dependent serotonin transporter (Homo sapiens) (UniProt P31645); test: Inhibition of human SERT-mediated serotonin reuptake in HEK293 cells at 100 nM relative to fluoxetine; format: cell-based
# In short: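 HEK-293 cells stably transfected with human SERT cDNA were used to measure serotonin reuptake with test compounds at 100 nM. […] Means ± SEM from three separate experiments.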
# Rattus norvegicus [3] = test: Antidepressant activity in Sprague-Dawley rat assessed as decrease in immobility time at 26.5 mg/kg, ip administered 1, 5 and 24 hrs prior test by forced swimming task analysis relative to control; format: functional, organism-based; parameters: dose 26.5 mg/kg
# In short: (§2)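 Drug was given ip at 24, 5 and 1 h before the 5 min test, which was scored in 60 blocks of 5 s for struggle, swimming and immobility durations. Comparison was against vehicle by ANOVA with Tukey's post hoc test; means ± SEM.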
# Plasma [4] = test: Prodrug activation in mouse plasma assessed as formation of fluoxetine at 15 mg/kg, ip after 20 mins by LC-MS/MS analysis; format: organism-based; parameters: dose 15 mg/kg, route intraperitoneal; conditions: in vivo
# Mus musculus [5] = test: Antiamnesic activity in scopolamine-induced C57BL/6 mouse assessed as aversive memory measuring increase in latency to enter dark area at 2.05 mg/kg, ip administered 20 mins prior training measured after 48 hrs by step-through passive avoidance task analysis relative to control; format: functional, organism-based; parameters: dose 2.05 mg/kg
# In short: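 Mice received scopolamine (1 mg/kg in physiological saline, ip) 30 min before training, and test drug in 25% DMSO ip 20 min before training. Training came 2 h after habituation: the animal was placed in the lit compartment, and entry to the dark side triggered door closure and a 0.6 mA, 2 s footshock. Latency to enter the dark chamber was retested 48 h later with no drug. N = 9–11; means ± SEM; ANOVA with Tukey's post hoc test.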
# [6] = Prodrug activation in PBS assessed as production of NO at 500 uM after 30 mins by chemiluminescence assay; conditions: buffer, 0.5 h
# In short: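 Compound (500 μM) was mixed with glutathione-containing PBS in a sealed vessel. NO in the headspace was measured by chemiluminescence after 30 min.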
# [7] = Half life in PBS at pH 7 to 8 assessed as hydrolysis of compound to fluoxetine at 200 uM by HPLC-UV analysis; format: physicochemical
# [8] = Prodrug activation in PBS at pH 7 assessed as hydrolysis of compound to fluoxetine at 200 uM by HPLC-UV analysis; conditions: buffer, pH 7, 200 µM
# [9] = Prodrug activation in PBS at pH 8 assessed as hydrolysis of compound to fluoxetine at 200 uM by HPLC-UV analysis; conditions: buffer, pH 8, 200 µM
# [10] = Prodrug activation in PBS at pH 7.4 assessed as hydrolysis of compound to fluoxetine at 200 uM by HPLC-UV analysis; conditions: buffer, pH 7.4, 200 µM
# [11] = Prodrug activation in PBS at pH 7 to 8 assessed as hydrolysis of compound to fluoxetine at 200 uM after 7 hrs by HPLC-UV analysis; conditions: buffer, pH 7, 7 h
# Plasma [12] = test: Prodrug activation in mouse plasma assessed as formation of fluoxetine at 15 mg/kg, ip after 120 mins by LC-MS/MS analysis; format: organism-based; parameters: dose 15 mg/kg, route intraperitoneal; conditions: in vivo, 2 h
# Rattus norvegicus [13] = test: Antidepressant activity in Sprague-Dawley rat assessed as increase in swimming time at 26.5 mg/kg, ip administered 1, 5 and 24 hrs prior test by forced swimming task analysis relative to control; format: functional, organism-based; parameters: dose 26.5 mg/kg; in short: as §2
# Brain [14] = test: Prodrug activation in mouse brain assessed as formation of fluoxetine at 15 mg/kg, ip after 20 mins by LC-MS/MS analysis; format: organism-based; parameters: dose 15 mg/kg, route intraperitoneal; conditions: in vivo
# Brain [15] = test: Prodrug activation in mouse brain assessed as formation of fluoxetine at 15 mg/kg, ip after 120 mins by LC-MS/MS analysis; format: organism-based; parameters: dose 15 mg/kg, route intraperitoneal; conditions: in vivo, 2 h
# Rattus norvegicus [16] = test: Antidepressant activity in Sprague-Dawley rat assessed as change in struggle time at 26.5 mg/kg, ip administered 1, 5 and 24 hrs prior test by forced swimming task analysis relative to control; format: functional, organism-based; parameters: dose 26.5 mg/kg; in short: as §2
# Mus musculus [17] = test: Antiamnesic activity in scopolamine-induced C57BL/6 mouse assessed as aversive memory measuring increase in latency to enter dark area at 1 mg/kg, ip administered 20 mins prior training measured after 48 hrs by step-through passive avoidance task analysis relative to control; format: functional, organism-based; parameters: dose 1 mg/kg; in short: as §1
# Rattus norvegicus [18] = test: Antidepressant activity in Sprague-Dawley rat assessed as increase in swimming time at 10 mg/kg, ip administered 1, 5 and 24 hrs prior test by forced swimming task analysis relative to control; format: functional, organism-based; parameters: dose 10 mg/kg
# In short: (§3)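 Male Sprague-Dawley rats, 200–250 g, given a 15 min pre-swim in the water tank 24 h before testing. Drug or vehicle given ip at 24, 5 and 1 h before the test. The 5 min test was scored in 60 blocks of 5 s for struggle, swimming and immobility. Means and SEMs; ANOVA with Tukey post hoc test.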
# Rattus norvegicus [19] = test: Antidepressant activity in Sprague-Dawley rat assessed as decrease in immobility time at 10 mg/kg, ip administered 1, 5 and 24 hrs prior test by forced swimming task analysis relative to control; format: functional, organism-based; parameters: dose 10 mg/kg; in short: as §3
# Rattus norvegicus [20] = test: Antidepressant activity in Sprague-Dawley rat assessed as change in struggle time at 10 mg/kg, ip administered 1, 5 and 24 hrs prior test by forced swimming task analysis relative to control; format: functional, organism-based; parameters: dose 10 mg/kg; in short: as §3
# Chain of Sodium-dependent serotonin transporter (Homo sapiens) (P31645 whole entry, looked up): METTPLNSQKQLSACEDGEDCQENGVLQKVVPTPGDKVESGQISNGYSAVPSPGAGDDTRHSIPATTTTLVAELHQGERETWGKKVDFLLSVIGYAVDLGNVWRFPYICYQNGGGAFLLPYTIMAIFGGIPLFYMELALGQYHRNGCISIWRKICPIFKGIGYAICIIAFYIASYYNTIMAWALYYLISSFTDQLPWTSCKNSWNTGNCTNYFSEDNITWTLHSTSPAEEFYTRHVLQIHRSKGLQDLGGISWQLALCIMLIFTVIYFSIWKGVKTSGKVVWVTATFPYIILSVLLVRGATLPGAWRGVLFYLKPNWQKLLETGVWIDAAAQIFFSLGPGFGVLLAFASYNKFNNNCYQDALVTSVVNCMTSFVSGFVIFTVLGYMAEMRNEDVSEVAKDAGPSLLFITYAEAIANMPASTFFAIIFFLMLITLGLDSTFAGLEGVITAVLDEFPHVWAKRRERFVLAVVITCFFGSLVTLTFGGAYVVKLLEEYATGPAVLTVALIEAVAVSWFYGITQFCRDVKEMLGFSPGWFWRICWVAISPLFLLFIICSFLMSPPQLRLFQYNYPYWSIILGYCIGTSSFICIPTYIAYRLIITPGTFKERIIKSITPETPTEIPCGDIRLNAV
structure (smiles),measurement,setting,value
CNCCC(Oc1ccc(C(F)(F)F)cc1)c1ccccc1 (stereo unspecified),Activity,Mus musculus [1],inactive
O=C(SCCO[N+](=O)[O-])N1CC[C@@H](c2ccc(F)cc2)[C@H](COc2ccc3c(c2)OCO3)C1,Efficacy,[2],< 15%
CN(CCC(Oc1ccc(C(F)(F)F)cc1)c1ccccc1)C(=O)SCCO[N+](=O)[O-] (stereo unspecified),Activity,Rattus norvegicus [3],Active
same,Efficacy,[2],< 15%
same,Drug metabolism,Plasma [4],Active
same,Activity,Mus musculus [5],Active
same,Drug metabolism,[6],8.9 nM
same,half-life at 200 µM,[7],1.67 h
same,Drug metabolism,[8],Active
same,Drug metabolism,[9],Active
same,Drug metabolism,[10],Active
same,Drug metabolism,[11],Active
same,Drug metabolism,Plasma [12],Active
same,Activity,Rattus norvegicus [13],Active
same,Drug metabolism,Brain [14],Active
same,Drug metabolism,Brain [15],Active
same,Activity,Rattus norvegicus [16],Active
Cc1ncsc1CCO[N+](=O)[O-],Activity,Mus musculus [17],Active
same,Activity,Rattus norvegicus [18],Active
same,Activity,Rattus norvegicus [19],Active
same,Activity,Rattus norvegicus [20],Active
